Measured values as given in ChEMBL document CHEMBL1144230, “Development of a second generation of inhibitors of microsomal prostaglandin E synthase 1 expression bearing the gamma-hydroxybutenolide scaffold” (Bioorg Med Chem, 2008).
Active and inactive are the calls of the source. No cut-off for these calls is given here.

How the values were obtained:
RAW264.7 [1] = test: Inhibition of LPS-stimulated COX2 expression in mouse RAW264.7 cells by Western blot; format: functional, cell-based
Procedure, shortened: (§1)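 Cells were RAW 264.7 at 1.5 × 10⁶ cells/mL, 18 h with LPS 1 µg/mL and compound at 1 or 10 µM; dexamethasone as reference. Lysis in HEPES pH 8.0 buffer with protease/phosphatase inhibitors, spin 10,000g 15 min 4 °C. COX-2 taken from total fraction, mPGES-1 from microsomal fraction. 50 µg protein per lane on SDS–15% PAGE, PVDF, polyclonal antibodies (COX-2 1/1000, mPGES-1 1/200). β-actin loading control. Bands expressed relative to LPS control. Two experiments.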

RAW264.7 [2] = test: Inhibition of LPS-stimulated microsomal prostaglandin E synthase 1 expression in mouse RAW264.7 cells by Western blot; format: functional, cell-based; procedure, shortened: as §1
RAW264.7 [3] = test: Cytotoxicity against mouse RAW264.7 cells at 10 uM after 20 hrs by MTT assay; format: cell-based; conditions: raw264.7, 20 h
Procedure, shortened: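 RAW 264.7 macrophages (1.5 × 10⁶ cells/mL) co-incubated with 1 µg/mL E. coli 0111:B4 LPS at 37 °C for 20 h, compound added in ethanol (ethanol alone as control). Viability read by mitochondrial reduction of MTT to formazan.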

RAW264.7 [4] = test: Inhibition of LPS-stimulated PGE2 production in mouse RAW264.7 cells after 20 hrs by radioimmunoassay; format: functional, cell-based; conditions: RAW264.7, 20 h
Procedure, shortened: (§2)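 Murine RAW 264.7 macrophages, 1.5 × 10⁶ cells/mL, given 1 µg/mL E. coli 0111:B4 LPS at 37 °C for 20 h with compound in ethanol (vehicle ethanol 1%). Supernatant PGE₂ measured by radioimmunoassay. Mean ± SEM, n = 6. IC₅₀ from at least four significant concentrations. ANOVA then Dunnett's t-test.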

RAW264.7 [5] = test: Inhibition of LPS-stimulated PGE2 production in mouse RAW264.7 cells at 10 uM after 20 hrs by radioimmunoassay; format: functional; conditions: RAW264.7, 20 h; procedure, shortened: as §2
Apis mellifera = test: Inhibition of bee venom group 3 sPLA2 at 10 uM
Procedure, shortened: (§3)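 Radiometric sPLA2 assay with membranes of E. coli CECT 101 labelled by growth with [3H]oleic acid, then autoclaved. Enzyme in Tris–HCl, 1 mM CaCl2, pH 7.5, preincubated 5 min at 37 °C with compound in ethanol (vehicle 1%), then 15 min with the labelled membranes. Released radioactivity counted. Percent inhibition versus vehicle control, mean ± SEM, n = 6.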

[6] = biological target: T1, Phospholipase A2, membrane associated (Homo sapiens) (UniProt P14555); test: Inhibition of human synovial recombinant group 2A sPLA2 at 10 uM
T1 sequence (whole entry): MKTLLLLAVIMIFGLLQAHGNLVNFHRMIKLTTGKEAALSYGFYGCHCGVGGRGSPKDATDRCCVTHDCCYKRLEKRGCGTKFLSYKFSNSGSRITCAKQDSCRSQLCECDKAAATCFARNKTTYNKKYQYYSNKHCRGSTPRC
Procedure, shortened: (§4)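 Compound tested at 10 µM in ethanol (vehicle 1%). Enzyme preincubated 5 min at 37 °C in Tris–HCl, 1 mM CaCl₂, pH 7.5, then incubated 15 min with [³H]oleate-labelled, autoclaved E. coli CECT 101 membranes. Released radioactivity counted. Percent inhibition versus vehicle control, mean ± SEM, n = 6. Enzymes: human recombinant synovial group IIA; porcine pancreatic group IB.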

Sus scrofa = species on record: Sus scrofa; test: Inhibition of pig pancreas group 1B sPLA2 at 10 uM; procedure, shortened: as §4
Naja naja = test: Inhibition of Naja naja venom group 1A sPLA2 at 10 uM; procedure, shortened: as §3
RAW264.7 [7] = test: Inhibition of LPS-stimulated COX2 expression in mouse RAW264.7 cells at 10 uM by Western blot; format: functional, cell-based; procedure, shortened: as §1
RAW264.7 [8] = test: Inhibition of LPS-stimulated microsomal prostaglandin E synthase 1 expression at 10 uM in mouse RAW264.7 cells by Western blot; format: functional, cell-based; procedure, shortened: as §1

| Compound | Activity (RAW264.7 [1]) | Activity (RAW264.7 [2]) | Cytotoxicity (RAW264.7 [3]) | IC50 (RAW264.7 [4]) | inhibition at 10 µM (RAW264.7 [5]) | inhibition (Apis mellifera) | inhibition [6] | inhibition (Sus scrofa) | inhibition (Naja naja) | Activity (RAW264.7 [7]) | Activity (RAW264.7 [8]) |
| --- | --- | --- | --- | --- | --- | --- | --- | --- | --- | --- | --- |
| O=C1OC(O)C(c2cccc(-c3ccc4ccccc4c3)c2)=C1c1ccc2ccccc2c1 (stereo not drawn) | inactive | Dose-dependent effect | 8.6% | 0.84 µM | 79.6% | 2.8% | 14.8% | 0% | 2% |  |  |
| CCCCc1ccc(-c2ccc(C3=C(Br)C(=O)OC3O)cc2)cc1 (stereo not drawn) | inactive | Dose-dependent effect | 5.5% | 2.24 µM | 62.2% | 3.5% | 0% | 0% | 0% |  |  |
| O=C1OC(O)C(c2cccc(-c3csc4ccccc34)c2)=C1Br (stereo not drawn) |  |  | 0% |  | 33.6% | 13.9% | 30% | 28.6% | 11.7% |  |  |
| O=C1OC(O)C(c2cccc(-c3ccc4ccccc4c3)c2)=C1Br (stereo not drawn) |  |  | 18.6% |  | 66.8% | 0% | 0% | 0% | 0% |  |  |
| O=C1OC(O)C(c2ccc(-c3ccc(-c4ccccc4)cc3)cc2)=C1Br (stereo not drawn) | inactive | Dose-dependent effect | 1.2% | 3.61 µM | 73.1% | 0% | 12.1% | 0% | 0% |  |  |
| CCc1c(CC(N)=O)c2cc(OCCCP(=O)(O)O)ccc2n1Cc1ccccc1 |  |  |  |  |  | 2.4% | 96.3% | 36.9% | 7.9% |  |  |
| O=C1OC(O)C(c2cccc(-c3ccc(Oc4ccccc4)cc3)c2)=C1Br (stereo not drawn) |  |  | 0% |  | 51% | 5.3% | 2.4% | 0% | 5.8% |  |  |
| O=C1OC(O)C(c2cccc(-c3csc4ccccc34)c2)=C1c1cccc(-c2csc3ccccc23)c1 (stereo not drawn) | inactive | Dose-dependent effect | 4.1% | 3.23 µM | 69.2% | 4% | 2.4% | 8.3% | 3.6% |  |  |
| O=C1OC(O)C(c2cccc(-c3ccc(Oc4ccccc4)cc3)c2)=C1c1cccc(-c2ccc(Oc3ccccc3)cc2)c1 (stereo not drawn) |  |  | 0% |  | 22.2% | 6% | 10.6% | 10.2% | 16.6% |  |  |
| C[C@@H]1C[C@H]2[C@@H]3CCC4=CC(=O)C=C[C@]4(C)[C@@]3(F)[C@@H](O)C[C@]2(C)[C@@]1(O)C(=O)CO |  |  |  |  |  |  |  |  |  | Active | Active |
| O=C1OC(O)C(c2csc3ccccc23)=C1Br (stereo not drawn) |  |  | 0% | 1.8 µM | 72.2% |  |  |  |  |  |  |
| CCCCc1ccc(C2=C(c3ccc(-c4ccc(CCCC)cc4)cc3)C(O)OC2=O)cc1 (stereo not drawn) | inactive | Dose-dependent effect | 0% | 4.59 µM | 58.7% | 2.8% | 4.4% | 0% | 2.6% |  |  |
